The results in this text go back to ChEMBL document CHEMBL2331224 (J Med Chem, 2013).

For series [1], the target named is T1, Retinoic acid receptor RXR-alpha (Homo sapiens, UniProt P19793).
T1 sequence (P19793 whole entry): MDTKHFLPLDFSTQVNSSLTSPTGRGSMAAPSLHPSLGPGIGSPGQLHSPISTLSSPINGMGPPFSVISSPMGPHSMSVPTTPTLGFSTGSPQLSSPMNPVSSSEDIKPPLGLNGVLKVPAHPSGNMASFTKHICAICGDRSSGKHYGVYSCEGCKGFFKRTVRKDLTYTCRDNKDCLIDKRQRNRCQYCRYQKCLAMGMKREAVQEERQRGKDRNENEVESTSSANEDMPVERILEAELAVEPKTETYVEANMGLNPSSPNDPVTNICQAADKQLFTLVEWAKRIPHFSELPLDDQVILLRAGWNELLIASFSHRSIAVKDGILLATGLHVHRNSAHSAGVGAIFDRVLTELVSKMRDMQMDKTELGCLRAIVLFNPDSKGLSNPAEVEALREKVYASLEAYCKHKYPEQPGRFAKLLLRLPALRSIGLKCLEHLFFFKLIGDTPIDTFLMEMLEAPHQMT
As to the kind of experiment: Partial agonist activity at RXRalpha (unknown origin) expressed in COS1 cells after 18 hrs by luciferase reporter gene assay. The format is cell-based, COS-1. Put shortly: (§1)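 COS-1 cells in DMEM with 10% FBS at 37 °C, 5% CO2, transfected with RXRα, an RXR-response-element luciferase reporter and a SEAP background vector. Cells were seeded at about 2.0 × 10⁴ per well with compound (DMSO below 1%) for 18 h. Luciferase was normalized to SEAP and expressed relative to 1 μM reference RXR full agonist as 100%. EC50 came from full dose-response curves. Triplicates, at least three experiments.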

Series [2] concerns the target T2, Retinoic acid receptor RXR-alpha (Homo sapiens) (UniProt P19793).
T2 sequence (whole entry): T1 sequence (P19793 whole entry)
As to the kind of experiment: Transactivation of RXRalpha (unknown origin) expressed in COS1 cells at 0.1 uM after 18 hrs by luciferase reporter gene assay relative to bexarotene. The format is cell-based. Conditions: COS-1. Put shortly:
as §1

Series [3] concerns the target T2, Retinoic acid receptor RXR-alpha (Homo sapiens). As to the kind of experiment: Transactivation of RXRalpha (unknown origin) expressed in COS1 cells at 1 uM after 18 hrs by luciferase reporter gene assay relative to bexarotene. The format is cell-based. The note with it: COS-1. The essentials:
as §1
In general terms: In a reporter assay the amount or activity of a reporter protein is the signal.

For series [4] the target is unchanged. Kind of series: Partial agonist activity at RXRalpha (unknown origin) expressed in COS1 cells after 18 hrs by luciferase reporter gene assay relative to bexarotene. Type of series: cell-based. Conditions: COS-1. Put shortly: as §1
The target is the same in series [5]. Kind of series: Transactivation of RXRalpha (unknown origin) expressed in COS1 cells at 10 uM after 18 hrs by luciferase reporter gene assay relative to bexarotene. The format is cell-based. Conditions: COS-1. Put shortly: as §1
Series [6] relates to Mus musculus. Kind of series: Toxicity against KKAy mouse assessed as blood urea nitrogen level at 10 mg/kg/day, po for 14 days (reference value: 21.9 +/- 1.1 mg/dL). The format is organism-based. Also noted: route oral. The note with it: in vivo, 336 h.
Series [7] has as its system Mus musculus. Kind of series: Toxicity against KKAy mouse assessed as total cholesterol level at 10 mg/kg/day, po for 14 days (reference value: 153.2 +/- 11.1 mg/dL). Conditions: in vivo, 336 h. The format is organism-based. Also noted: route oral.
The subject of series [8] is Mus musculus. Kind of series: Toxicity against KKAy mouse assessed as plasma ALT level at 10 mg/kg/day, po for 14 days (reference value: 17.6 +/- 0.9 IU). On the set-up: route oral. The format is organism-based. Conditions: in vivo, 336 h.
Series [9] deals with Mus musculus. Kind of series: Toxicity against KKAy mouse assessed as plasma AST level at 10 mg/kg/day, po for 14 days (reference value: 49.6 +/- 2.3 IU). Conditions: in vivo, 336 h. Also noted: route oral. The format is organism-based.
Series [10] has as its system Mus musculus. Kind of series: Toxicity against KKAy mouse assessed as plasma ALP level at 10 mg/kg/day, po for 14 days (reference value: 358.2 +/- 43.1 IU). Type of series: organism-based. On the set-up: route oral. The note with it: in vivo, 336 h.
Series [11] concerns Mus musculus. As to the kind of experiment: Toxicity against KKAy mouse assessed as plasma triglyceride level at 10 mg/kg/day, po for 14 days (reference value: 122.4 +/- 11.0 mg/dL). The format is organism-based. On the set-up: route oral. Conditions: in vivo, 336 h.
For series [12], the system named is Mus musculus. As to the kind of experiment: Toxicity against KKAy mouse assessed as plasma gammaGTP level at 10 mg/kg/day, po for 14 days (reference value: 5.8 +/- 0.6 IU). On the set-up: route oral. The format is organism-based. The note with it: in vivo, 336 h.
Series [13] deals with Mus musculus. As to the kind of experiment: Toxicity against KKAy mouse assessed as creatinine level at 10 mg/kg/day, po for 14 days (reference value: 0.2 mg/dl). Type of series: organism-based. On the set-up: route oral. The note with it: in vivo, 336 h.
The subject of series [14] is Mus musculus. Kind of series: Toxicity in ICR mouse assessed as weight gain at 30 mg/kg/day, po for 7 days relative to control. The format is organism-based. The note with it: in vivo, 168 h. On the set-up: route oral. The essentials:
(§2)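 Male ICR mice, 6−7 weeks old, four per cage, grouped by body weight. Oral 30 mg/kg or vehicle (1% ethanol/0.5% CMC in water, 10 mL/kg) once daily for 7 days, body weight recorded daily. After overnight fasting, mice were weighed under ether, and liver was removed and weighed. Serum was analysed on a dry-chemistry analyser for TG, TCHO, ALP, CRE, BUN and other markers. n = 7−23, ANOVA.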

Series [15] has as its system Mus musculus. Kind of series: Toxicity in ICR mouse assessed as change in renal function parameters at 30 mg/kg/day, po for 7 days. The format is organism-based. Also noted: route oral. The note with it: in vivo, 168 h. The essentials: as §2
For series [16], the system named is Mus musculus. Kind of series: Toxicity in ICR mouse assessed as increase in blood triglyceride level at 30 mg/kg/day, po for 7 days. Type of series: organism-based. On the set-up: route oral. Conditions: in vivo, 168 h. The essentials: as §2

Structures are written as SMILES.

The term EC50 denotes the concentration needed to bring the measured effect to its halfway point. A low value points to a more potent agent. The Emax is the greatest response seen or fitted, relative to the assay's reference. For `Cc1cc2c(cc1-n1c(N)nc3cc(C(=O)O)ccc31)C(C)(C)CCC2(C)C`, the EC50 in [1] turned out to be 155 nM. Also, the Efficacy in series [2] was less than 5%; in series [3], 35%; in series [5], 96%. Besides, the Emax in series [4] is 103%.
Compound `Cc1cc2c(cc1-n1ccc3cc(C(=O)O)ccc31)C(C)(C)CCC2(C)C` displayed an EC50 in series [1] of 83 nM. For the same compound, the Efficacy in series [2] stood at 45%; in series [3] it was 67%; in series [5] it was 77%. Besides, the Emax in [4] is 73%.
The compound `Cc1cc2c(cc1-n1cnc3cc(C(=O)O)ccc31)C(C)(C)CCC2(C)C` came in with an EC50 in series [1] of 633 nM. Further, the Efficacy was less than 5% in [2], 52% in [3] and 72% in series [5]. The Emax in [4] worked out at 75%.
On to `CCc1ccc(CCOc2ccc(CC3SC(=O)NC3=O)cc2)nc1` (centres undefined) [PIOGLITAZONE], for which the Activity in the series on Mus musculus [6] stood at 22.2 mg/dL; in the series on Mus musculus [7] it was 147.3 mg/dL; in the series with Mus musculus [8], 21.3 IU; with Mus musculus [9], 45.3 IU; in the series on Mus musculus [10], 395.7 IU; in the series with Mus musculus [11], 124 mg/dL. Also, the Activity with Mus musculus [12] was determined as 7.3 IU; in the series on Mus musculus [13], 0.2 mg/dL.
For the compound `CCN(c1ccc2c(c1)C(C)(C)CCC2(C)C)c1ccc(C(=O)O)cn1`, in series [1], the EC50 came to 3.8 nM. The Efficacy in series [2] amounted to 86%; in series [3] it was 96%; in [5] it was 98%. The Activity entry in the series on Mus musculus [14], in the series with Mus musculus [15] and with Mus musculus [16] was “Non-toxic” in each case.
With `Cc1cc2c(cc1-n1c(C)nc3cc(C(=O)O)ccc31)C(C)(C)CCC2(C)C`, the EC50 in [1] came to 367 nM. Moreover, the Efficacy is 28% in series [2], 70% in series [3] and 80% in series [5]. Besides, the maximal effect (Emax) in [4] is 94%. Moreover, the Activity entry with Mus musculus [14], in the series with Mus musculus [15] and with Mus musculus [16] was “Non-toxic” each time.
Consider `Cc1cc2c(cc1-n1c(=O)[nH]c3cc(C(=O)O)ccc31)C(C)(C)CCC2(C)C`, for which the values for the Efficacy in [2], in [3] and in [5] were less than 5%, less than 5% and 22%, respectively.
Turning to `Cc1cc2c(cc1-n1c(=S)[nH]c3cc(C(=O)O)ccc31)C(C)(C)CCC2(C)C`, the results for the Efficacy in series [2], in series [3] and in series [5] were less than 5%, less than 5% and 37%, respectively.
